Experimental data: ChEMBL document CHEMBL3046880, “Syntheses and herbicidal activities of novel triazolinone derivatives” (J Agric Food Chem, 2008)

Experiments:
Triticum aestivum [1] = assay: Phytotoxicity against Triticum aestivum (wheat) plant assessed as growth inhibition at 450 g of active ingredient/ha administered using post-emergence treatment measured 30 days post treatment protocol under greenhouse conditions; type: organism-based; settings: in vivo, other, 720 h
In short: (§1)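 Compounds were formulated as 100 g/L emulsified concentrates in DMF with TW-80 as emulsifier, then diluted with water to the required concentration. They were applied postemergence to pot-grown plants in a greenhouse. The soil was clay, pH 6.5, with 1.6% organic matter, 37.3% clay particles and CEC 12.1 mol/kg. Sulfentrazone served as the reference control.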

Brassica napus [2] = assay: Phytotoxicity against Brassica napus (oilseed rape) assessed as growth inhibition at 450 g of active ingredient/ha administered using post-emergence treatment measured 30 days post treatment protocol under greenhouse conditions; type: organism-based; settings: in vivo, other, 720 h; in short: as §1
Triticum aestivum [3] = assay: Phytotoxicity against Triticum aestivum (wheat) plant assessed as growth inhibition at 300 g of active ingredient/ha administered using post-emergence treatment measured 30 days post treatment protocol under greenhouse conditions; type: organism-based; settings: in vivo, other, 720 h; in short: as §1
Glycine max [4] = assay: Phytotoxicity against Glycine max (soybean) plant assessed as growth inhibition at 150 g of active ingredient/ha administered using post-emergence treatment measured 30 days post treatment protocol under greenhouse conditions; type: organism-based; settings: in vivo, other, 720 h; in short: as §1
Eclipta prostrata [5] = assay: Herbicidal activity against Eclipta prostrata assessed as growth inhibition at 75 g of active ingredient/ha administered using post-emergence treatment measured 15 days post treatment protocol under greenhouse conditions; type: functional
In short: (§2)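 Test agents were formulated as 100 g/L emulsified concentrates (DMF solvent, TW-80 emulsifier), diluted with water and sprayed postemergence on pot-grown weeds. Seeds were sown 1-3 cm deep in clay soil (pH 6.5, 1.6% organic matter, 37.3% clay, CEC […]) and grown at 15–30 °C in a greenhouse. Dicots were treated at the two-leaf stage. Untreated and DMF-treated plants served as controls. Activity was scored visually 15 days after treatment.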

Brassica napus [6] = assay: Phytotoxicity against Brassica napus (oilseed rape) assessed as growth inhibition at 150 g of active ingredient/ha administered using post-emergence treatment measured 30 days post treatment protocol under greenhouse conditions; type: organism-based; settings: in vivo, other, 720 h; in short: as §1
Digitaria sanguinalis [7] = assay: Herbicidal activity against Digitaria sanguinalis (hairy crabgrass) assessed as growth inhibition at 37.5 g of active ingredient/ha administered using post-emergence treatment measured 15 days post treatment protocol under greenhouse conditions; type: functional; in short: as §2
Gossypium hirsutum [8] = assay: Phytotoxicity against Gossypium hirsutum (cotton) plant assessed as growth inhibition at 300 g of active ingredient/ha administered using post-emergence treatment measured 30 days post treatment protocol under greenhouse conditions; type: organism-based; settings: in vivo, other, 720 h; in short: as §1
[9] = Phytotoxicity against Glycine max (soybean) plant assessed as growth inhibition at 75 g of active ingredient/ha administered using post-emergence treatment measured 30 days post treatment protocol under greenhouse conditions; type: organism-based; settings: in vivo, read-out: GI; in short: as §1
Chenopodium album = assay: Herbicidal activity against Chenopodium album assessed as growth inhibition at 150 g of active ingredient/ha administered using post-emergence treatment measured 15 days post treatment protocol under greenhouse conditions; type: functional; in short: as §2
Senna tora = assay: Herbicidal activity against Senna tora assessed as growth inhibition at 75 g of active ingredient/ha administered using post-emergence treatment measured 15 days post treatment protocol under greenhouse conditions; type: functional; in short: as §2
Setaria viridis [10] = assay: Herbicidal activity against Setaria viridis (green foxtail) assessed as growth inhibition at 75 g of active ingredient/ha administered using post-emergence treatment measured 15 days post treatment protocol under greenhouse conditions; type: functional; in short: as §2
Amaranthus retroflexus = assay: Herbicidal activity against Amaranthus retroflexus assessed as growth inhibition at 37.5 g of active ingredient/ha administered using post-emergence treatment measured 15 days post treatment protocol under greenhouse conditions; type: functional; in short: as §2
[11] = Phytotoxicity against Oryza sativa (rice) plant assessed as growth inhibition at 300 g of active ingredient/ha administered using post-emergence treatment measured 30 days post treatment protocol under greenhouse conditions; type: organism-based; settings: in vivo, read-out: GI; in short: as §1
[12] = Phytotoxicity against Brassica napus (oilseed rape) assessed as growth inhibition at 75 g of active ingredient/ha administered using post-emergence treatment measured 30 days post treatment protocol under greenhouse conditions; type: organism-based; settings: in vivo, read-out: GI; in short: as §1
Digitaria sanguinalis [13] = assay: Herbicidal activity against Digitaria sanguinalis (hairy crabgrass) assessed as growth inhibition at 150 g of active ingredient/ha administered using post-emergence treatment measured 15 days post treatment protocol under greenhouse conditions; type: functional; in short: as §2
[14] = Phytotoxicity against Gossypium hirsutum (cotton) plant assessed as growth inhibition at 75 g of active ingredient/ha administered using post-emergence treatment measured 30 days post treatment protocol under greenhouse conditions; type: organism-based; settings: in vivo, read-out: GI; in short: as §1
Setaria viridis [15] = assay: Herbicidal activity against Setaria viridis (green foxtail) assessed as growth inhibition at 150 g of active ingredient/ha administered using post-emergence treatment measured 15 days post treatment protocol under greenhouse conditions; type: functional; in short: as §2
Gossypium hirsutum [16] = assay: Phytotoxicity against Gossypium hirsutum (cotton) plant assessed as growth inhibition at 150 g of active ingredient/ha administered using post-emergence treatment measured 30 days post treatment protocol under greenhouse conditions; type: organism-based; settings: in vivo, other, 720 h; in short: as §1
Glycine max [17] = assay: Phytotoxicity against Glycine max (soybean) plant assessed as growth inhibition at 300 g of active ingredient/ha administered using post-emergence treatment measured 30 days post treatment protocol under greenhouse conditions; type: organism-based; settings: in vivo, other, 720 h; in short: as §1
[18] = Phytotoxicity against Oryza sativa (rice) plant assessed as growth inhibition at 150 g of active ingredient/ha administered using post-emergence treatment measured 30 days post treatment protocol under greenhouse conditions; type: organism-based; settings: in vivo, read-out: GI; in short: as §1
Portulaca oleracea [19] = assay: Herbicidal activity against Portulaca oleracea assessed as growth inhibition at 75 g of active ingredient/ha administered using post-emergence treatment measured 15 days post treatment protocol under greenhouse conditions; type: functional; in short: as §2
Brassica napus [20] = assay: Phytotoxicity against Brassica napus (oilseed rape) assessed as growth inhibition at 300 g of active ingredient/ha administered using post-emergence treatment measured 30 days post treatment protocol under greenhouse conditions; type: organism-based; settings: in vivo, other, 720 h; in short: as §1
[21] = Phytotoxicity against Triticum aestivum (wheat) plant assessed as growth inhibition at 75 g of active ingredient/ha administered using post-emergence treatment measured 30 days post treatment protocol under greenhouse conditions; type: organism-based; settings: in vivo, read-out: GI; in short: as §1
Cerastium arvense = assay: Herbicidal activity against Cerastium arvense assessed as growth inhibition at 150 g of active ingredient/ha administered using post-emergence treatment measured 15 days post treatment protocol under greenhouse conditions; type: functional; in short: as §2
Portulaca oleracea [22] = assay: Herbicidal activity against Portulaca oleracea assessed as growth inhibition at 150 g of active ingredient/ha administered using post-emergence treatment measured 15 days post treatment protocol under greenhouse conditions; type: functional; in short: as §2
Portulaca oleracea [23] = assay: Herbicidal activity against Portulaca oleracea assessed as growth inhibition at 37.5 g of active ingredient/ha administered using post-emergence treatment measured 15 days post treatment protocol under greenhouse conditions; type: functional; in short: as §2
Echinochloa crus-galli [24] = assay: Herbicidal activity against Echinochloa crus-galli (barnyard grass) assessed as growth inhibition at 75 g of active ingredient/ha administered using post-emergence treatment measured 15 days post treatment protocol under greenhouse conditions; type: functional; in short: as §2
Glycine max [25] = assay: Phytotoxicity against Glycine max (soybean) plant assessed as growth inhibition at 450 g of active ingredient/ha administered using post-emergence treatment measured 30 days post treatment protocol under greenhouse conditions; type: organism-based; settings: in vivo, other, 720 h; in short: as §1
Echinochloa crus-galli [26] = assay: Herbicidal activity against Echinochloa crus-galli (barnyard grass) assessed as growth inhibition at 37.5 g of active ingredient/ha administered using post-emergence treatment measured 15 days post treatment protocol under greenhouse conditions; type: functional; in short: as §2
Eclipta prostrata [27] = assay: Herbicidal activity against Eclipta prostrata assessed as growth inhibition at 37.5 g of active ingredient/ha administered using post-emergence treatment measured 15 days post treatment protocol under greenhouse conditions; type: functional; in short: as §2

## CCS(=O)(=O)Nc1cc(-n2nc(C)n(Cc3ccccc3/C(=N\OC)C(=O)OC)c2=O)c(F)cc1Cl
Triticum aestivum [1]
  Activity: Toxic
Brassica napus [2]
  Activity: Toxic
Triticum aestivum [3]
  Activity: Toxic
Glycine max [4]
  Activity: Toxic
Eclipta prostrata [5]
  growth inhibition (GI): >80%
Brassica napus [6]
  Activity: Toxic
Digitaria sanguinalis [7]
  growth inhibition (GI): 50%
Gossypium hirsutum [8]
  Activity: Toxic
[9]
  inhibition at 720 h: 60%
Chenopodium album
  growth inhibition (GI): >80%
Senna tora
  growth inhibition (GI): >80%
Setaria viridis [10]
  growth inhibition (GI): <50%
Amaranthus retroflexus
  growth inhibition (GI): >80%
[11]
  inhibition at 720 h: 0%
[12]
  inhibition at 720 h: 80%
Digitaria sanguinalis [13]
  growth inhibition (GI): 50%
[14]
  inhibition at 720 h: 60%
Setaria viridis [15]
  growth inhibition (GI): 50%
Gossypium hirsutum [16]
  Activity: Toxic
Glycine max [17]
  Activity: Toxic
[18]
  inhibition at 720 h: 0%
Portulaca oleracea [19]
  growth inhibition (GI): 100%
Brassica napus [20]
  Activity: Toxic
[21]
  inhibition at 720 h: 40%
Cerastium arvense
  growth inhibition (GI): 100%
Portulaca oleracea [22]
  growth inhibition (GI): 100%
Portulaca oleracea [23]
  growth inhibition (GI): 100%
Echinochloa crus-galli [24]
  growth inhibition (GI): 50%
Glycine max [25]
  Activity: Toxic
Echinochloa crus-galli [26]
  growth inhibition (GI): <50%
Eclipta prostrata [27]
  growth inhibition (GI): >80%
